ChEMBL document CHEMBL1157834, “Structure-activity relationships of carbocyclic 6-benzylthioinosine analogues as subversive substrates of Toxoplasma gondii adenosine kinase” (Bioorg Med Chem, 2010)

Assays:
Adenosine kinase = biological target: T1, Adenosine kinase (Toxoplasma gondii, UniProt Q9TVW2); assay: Binding affinity to Toxoplasma gondii adenosine kinase after 20 mins by radioactivity method
T1 sequence (Q9TVW2 whole entry): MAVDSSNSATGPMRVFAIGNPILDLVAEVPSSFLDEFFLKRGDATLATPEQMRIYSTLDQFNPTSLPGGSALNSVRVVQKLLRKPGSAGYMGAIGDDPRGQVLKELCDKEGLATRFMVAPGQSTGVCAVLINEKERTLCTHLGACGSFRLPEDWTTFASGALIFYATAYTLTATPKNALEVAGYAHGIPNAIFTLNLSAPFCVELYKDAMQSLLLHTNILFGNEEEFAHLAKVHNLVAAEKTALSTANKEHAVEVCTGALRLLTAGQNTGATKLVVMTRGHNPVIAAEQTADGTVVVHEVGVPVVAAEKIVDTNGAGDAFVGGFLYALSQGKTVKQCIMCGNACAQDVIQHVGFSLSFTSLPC
In short: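 Purified cloned T. gondii adenosine kinase in 50 mM Tris–Cl pH 7.4 with 2.5 mM ATP, 5 mM MgCl₂, 5 mM creatine phosphate, creatine kinase and [8-¹⁴C]adenosine (55 Ci/mol), with or without varied compound, at 37 °C under linear conditions. Stopped by boiling; adenosine and AMP separated by TLC (CHCl₃/MeOH/AcOH 102:12:6) and radioactivity quantified. Apparent Ki taken as apparent Km. ≥2 experiments in triplicate.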

[1] = biological target: T2, Adenosine kinase (Toxoplasma gondii) (UniProt Q9TVW2); assay: Ratio of Km for carbocyclic 6-benzylthioinosine to Km for drug for binding affinity to Toxoplasma gondii adenosine kinase after 20 mins by radioactivity method
T2 sequence (whole entry): T1 sequence (Q9TVW2 whole entry)

Toxoplasma gondii [2] = assay: Antimicrobial activity against wild-type Toxoplasma gondii RH infected in human CRL1634 cells assessed as intracellular parasite survival at 5 uM after 18 hrs by [5,6-[…]]uracil-based scintillation counting; assay type: functional
In short: (§1)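 Confluent human foreskin fibroblasts (≤20 passages, RPMI-1640) plated ~5×10⁵/well for 24 h at 37 °C, 5% CO₂. Infected with isolated tachyzoites in 3% FBS medium, 1 parasite/cell, for 1 h, then washed with 10% FBS medium. Compounds in 50% ethanol added to 0–50 µM (final ethanol 2.5%). After 18 h, drug-free medium with [5,6-³H]uracil (5 µCi/mL) for 6 h. TCA precipitates collected on glass-fiber filters and counted by scintillation. Growth taken as % uptake of treated vs untreated; ≥2 experiments in triplicate.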

Toxoplasma gondii [3] = assay: Antimicrobial activity against wild-type Toxoplasma gondii RH infected in human CRL1634 cells assessed as intracellular parasite survival at 10 uM after 18 hrs by [5,6-[…]]uracil-based scintillation counting; assay type: functional; in short: as §1
Toxoplasma gondii [4] = assay: Antimicrobial activity against wild-type Toxoplasma gondii RH infected in human CRL1634 cells assessed as intracellular parasite survival at 25 uM after 18 hrs by [5,6-[…]]uracil-based scintillation counting; assay type: functional; in short: as §1
Toxoplasma gondii [5] = assay: Antimicrobial activity against wild-type Toxoplasma gondii RH infected in human CRL1634 cells assessed as intracellular parasite survival at 50 uM after 18 hrs by [5,6-[…]]uracil-based scintillation counting; assay type: functional; in short: as §1
Toxoplasma gondii [6] = assay: Antimicrobial activity against adenosine kinase deficient Toxoplasma gondii TgAK-3 infected in human CRL1634 cells assessed as intracellular parasite survival at 5 uM after 18 hrs by [5,6-[…]]uracil-based scintillation counting; assay type: functional; in short: as §1
Toxoplasma gondii [7] = assay: Antimicrobial activity against adenosine kinase deficient Toxoplasma gondii TgAK-3 infected in human CRL1634 cells assessed as intracellular parasite survival at 10 uM after 18 hrs by [5,6-[…]]uracil-based scintillation counting; assay type: functional; in short: as §1
Toxoplasma gondii [8] = assay: Antimicrobial activity against adenosine kinase deficient Toxoplasma gondii TgAK-3 infected in human CRL1634 cells assessed as intracellular parasite survival at 25 uM after 18 hrs by [5,6-[…]]uracil-based scintillation counting; assay type: functional; in short: as §1
Toxoplasma gondii [9] = assay: Antimicrobial activity against adenosine kinase deficient Toxoplasma gondii TgAK-3 infected in human CRL1634 cells assessed as intracellular parasite survival at 50 uM after 18 hrs by [5,6-[…]]uracil-based scintillation counting; assay type: functional; in short: as §1
Toxoplasma gondii [10] = assay: Antimicrobial activity against Toxoplasma gondii infected in human CRL1634 cells assessed as intracellular parasite survival at 25 uM after 18 hrs by [5,6-[…]]uracil-based scintillation counting; assay type: functional; in short: as §1
[11] = system: Toxoplasma gondii (RH strain); assay: Activity against Toxoplasma gondii RH in human CRL1634 cells after 18 hrs by [5,6-3H]uracil incorporation assay
Homo sapiens [12] = species: Homo sapiens; assay: Cytotoxicity against uninfected human CRL1634 cells assessed as cell viability at 5 uM after 48 hrs by MTT assay
Homo sapiens [13] = species: Homo sapiens; assay: Cytotoxicity against uninfected human CRL1634 cells assessed as cell viability at 10 uM after 48 hrs by MTT assay

## Cc1ccc(CSc2ncnc3c2ncn3[C@@H]2C[C@H](CO)[C@@H](O)[C@H]2O)cc1
Adenosine kinase
  Ki: 7.5 µM
[1]
  Ratio: 14
Toxoplasma gondii [2]
  Activity: 43%
Toxoplasma gondii [3]
  Activity: 2.5%
Toxoplasma gondii [4]
  Activity: 0%
Toxoplasma gondii [5]
  Activity: 0%
Toxoplasma gondii [6]
  Activity: 99%
Toxoplasma gondii [7]
  Activity: 100%
Toxoplasma gondii [8]
  Activity: 100%
Toxoplasma gondii [9]
  Activity: 100%
Toxoplasma gondii [10]
  Activity: 100%
[11]
  IC50: 11.9 µM
Homo sapiens [12]
  Activity: 100%
Homo sapiens [13]
  Activity: 100%

## O=[N+]([O-])c1ccc(CSc2ncnc3c2ncn3[C@@H]2C[C@H](CO)[C@@H](O)[C@H]2O)cc1
Adenosine kinase
  Ki: 94.1 µM

## Cc1cc(C)c(CSc2ncnc3c2ncn3[C@@H]2C[C@H](CO)[C@@H](O)[C@H]2O)c(C)c1
Adenosine kinase
  Ki: 63.1 µM

## OC[C@H]1C[C@@H](n2cnc3c(SCc4ccc(Cl)c(Cl)c4)ncnc32)[C@H](O)[C@@H]1O
Adenosine kinase
  Ki: 16.8 µM

## OC[C@H]1C[C@@H](n2cnc3c(SCc4ccc(OC(F)(F)F)cc4)ncnc32)[C@H](O)[C@@H]1O
Adenosine kinase
  Ki: 65.5 µM

## N#Cc1ccc(CSc2ncnc3c2ncn3[C@@H]2C[C@H](CO)[C@@H](O)[C@H]2O)cc1
Adenosine kinase
  Ki: 129 µM

## OC[C@H]1C[C@@H](n2cnc3c(SCc4ccccc4)ncnc32)[C@H](O)[C@@H]1O
Adenosine kinase
  Ki: 105 µM

## CCc1nc(N)nc(N)c1-c1ccc(Cl)cc1 [PYRIMETHAMINE]
Toxoplasma gondii [2]
  Activity: 99%
Toxoplasma gondii [3]
  Activity: 55%
Toxoplasma gondii [4]
  Activity: 25%
Toxoplasma gondii [5]
  Activity: 23%
Toxoplasma gondii [10]
  Activity: 108%
[11]
  IC50: 16.1 µM
Homo sapiens [12]
  Activity: 101%
Homo sapiens [13]
  Activity: 100%

## COC(=O)c1ccc(CSc2ncnc3c2ncn3[C@@H]2C[C@H](CO)[C@@H](O)[C@H]2O)cc1
Adenosine kinase
  Ki: 40.9 µM

## Cc1ccccc1CSc1ncnc2c1ncn2[C@@H]1C[C@H](CO)[C@@H](O)[C@H]1O
Adenosine kinase
  Ki: 24.9 µM

## OC[C@H]1C[C@@H](n2cnc3c(SCc4ccc(Br)cc4)ncnc32)[C@H](O)[C@@H]1O
Adenosine kinase
  Ki: 21.1 µM

## OC[C@H]1C[C@@H](n2cnc3c(SCc4ccccc4Cl)ncnc32)[C@H](O)[C@@H]1O
Adenosine kinase
  Ki: 24.2 µM

## OC[C@H]1C[C@@H](n2cnc3c(SCc4ccc(F)cc4)ncnc32)[C@H](O)[C@@H]1O
Adenosine kinase
  Ki: 31.9 µM

## O=[N+]([O-])c1cccc(CSc2ncnc3c2ncn3[C@@H]2C[C@H](CO)[C@@H](O)[C@H]2O)c1
Adenosine kinase
  Ki: 26.6 µM

## Cc1cccc(CSc2ncnc3c2ncn3[C@@H]2C[C@H](CO)[C@@H](O)[C@H]2O)c1
Adenosine kinase
  Ki: 26.8 µM

## OC[C@H]1O[C@@H](n2cnc3c(SCc4ccccc4)ncnc32)[C@H](O)[C@@H]1O [6-BENZYLTHIOINOSINE]
Adenosine kinase
  Ki: 14.3 µM

## OC[C@H]1C[C@@H](n2cnc3c(SCc4ccc(Cl)cc4)ncnc32)[C@H](O)[C@@H]1O
Adenosine kinase
  Ki: 15.6 µM
Toxoplasma gondii [2]
  Activity: 73%
Toxoplasma gondii [3]
  Activity: 12%
Toxoplasma gondii [4]
  Activity: 0%
Toxoplasma gondii [5]
  Activity: 0%
Toxoplasma gondii [6]
  Activity: 100%
Toxoplasma gondii [7]
  Activity: 100%
Toxoplasma gondii [8]
  Activity: 100%
Toxoplasma gondii [9]
  Activity: 100%
Toxoplasma gondii [10]
  Activity: 100%
[11]
  IC50: 14.5 µM
Homo sapiens [12]
  Activity: 100%
Homo sapiens [13]
  Activity: 100%

## OC[C@H]1C[C@@H](n2cnc3c(SCc4c(F)cccc4Cl)ncnc32)[C@H](O)[C@@H]1O
Adenosine kinase
  Ki: 31.3 µM

## OC[C@H]1C[C@@H](n2cnc3c(SCc4ccccc4F)ncnc32)[C@H](O)[C@@H]1O
Adenosine kinase
  Ki: 54.8 µM

## OC[C@H]1C[C@@H](n2cnc3c(SCc4ccc(Cl)cc4Cl)ncnc32)[C@H](O)[C@@H]1O
Adenosine kinase
  Ki: 60.7 µM

## CS(=O)(=O)c1ccc(CSc2ncnc3c2ncn3[C@@H]2C[C@H](CO)[C@@H](O)[C@H]2O)cc1
Adenosine kinase
  Ki: 73.7 µM

## OC[C@H]1C[C@@H](n2cnc3c(SCc4cccc(C(F)(F)F)c4)ncnc32)[C@H](O)[C@@H]1O
Adenosine kinase
  Ki: 22.2 µM

## COc1ccc(CSc2ncnc3c2ncn3[C@@H]2C[C@H](CO)[C@@H](O)[C@H]2O)cc1
Adenosine kinase
  Ki: 62 µM

## Nc1ccc(S(=O)(=O)Nc2ncccn2)cc1 [SULFADIAZINE]
Toxoplasma gondii [2]
  Activity: 93%
Toxoplasma gondii [3]
  Activity: 58%
Toxoplasma gondii [4]
  Activity: 53%
Toxoplasma gondii [5]
  Activity: 46%
Toxoplasma gondii [10]
  Activity: 100%
[11]
  IC50: 27.3 µM
Homo sapiens [12]
  Activity: 98%
Homo sapiens [13]
  Activity: 100%
